Values after ≈ are worked out from the molar mass of the structure shown.
Columns and labels:
Type in all cases: functional
Escherichia coli = test: Minimum inhibitory concentration against Escherichia coli
Mus musculus = test: In vivo effective dose against Pasteurella multocida infection in mouse
Procedure, shortened: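 Mice infected with P. multocida serotype 5A. Subcutaneous dosing 0.5 h post-infection at 5 to 80 mg/kg. ED50 calculated from the number of mice surviving four days after infection.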

Pasteurella multocida = test: Minimum inhibitory concentration against Pasteurella multocida
Procedure, shortened: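 P. multocida strain 59A0067 (turkey origin), grown overnight on BHI plates; colonies in saline at OD625 0.09 (0.5 McFarland), diluted 1:100 in BHI broth. Two-fold serial dilutions in BHI microdilution, about 5×10⁵ cfu/mL final, 37 °C for 18 h. MIC is the lowest concentration with A600 ≤ 0.025.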

| MIC (Escherichia coli) [µg/mL] | MIC (Pasteurella multocida) [µg/mL] | Structure (SMILES) | ED50 (Mus musculus) [mg/kg] |
| --- | --- | --- | --- |
| 1.56 (≈ 2.04 µM) | 0.2 (≈ 0.262 µM) | CC[C@H]1OC(=O)[C@H](C)[C@@H](O[C@H]2C[C@@](C)(OC)[C@@](O)(CC)[C@H](C)O2)[C@H](C)[C@@H](O[C@@H]2O[C@H](C)C[C@H](N(C)C)[C@H]2O)[C@](C)(O)C[C@@H](C)CN[C@H](C)[C@@H](O)[C@]1(C)O | 61 |
| 3.13 (≈ 3.62 µM) | 0.2 (≈ 0.231 µM) | CC[C@H]1OC(=O)[C@H](C)[C@@H](O[C@H]2C[C@@](C)(OC)[C@@](O)(c3cc4ccccc4n3C)[C@H](C)O2)[C@H](C)[C@@H](O[C@@H]2O[C@H](C)C[C@H](N(C)C)[C@H]2O)[C@](C)(O)C[C@@H](C)CN[C@H](C)[C@@H](O)[C@]1(C)O | > 40 |
| 3.13 (≈ 3.85 µM) | 0.39 (≈ 0.48 µM) | CC[C@H]1OC(=O)[C@H](C)[C@@H](O[C@H]2C[C@@](C)(OC)[C@@](O)(c3cccnc3)[C@H](C)O2)[C@H](C)[C@@H](O[C@@H]2O[C@H](C)C[C@H](N(C)C)[C@H]2O)[C@](C)(O)C[C@@H](C)CN[C@H](C)[C@@H](O)[C@]1(C)O | > 40 |
| 3.13 (≈ 3.83 µM) | 0.78 (≈ 0.955 µM) | CC[C@H]1OC(=O)[C@H](C)[C@@H](O[C@H]2C[C@@](C)(OC)[C@@](O)(c3cccs3)[C@H](C)O2)[C@H](C)[C@@H](O[C@@H]2O[C@H](C)C[C@H](N(C)C)[C@H]2O)[C@](C)(O)C[C@@H](C)CN[C@H](C)[C@@H](O)[C@]1(C)O | > 80 |
| 0.78 (≈ 0.966 µM) | 0.2 (≈ 0.248 µM) | CC[C@H]1OC(=O)[C@H](C)[C@@H](O[C@H]2C[C@@](C)(OC)[C@@](O)(CCCOC)[C@H](C)O2)[C@H](C)[C@@H](O[C@@H]2O[C@H](C)C[C@H](N(C)C)[C@H]2O)[C@](C)(O)C[C@@H](C)CN[C@H](C)[C@@H](O)[C@]1(C)O | 49 |
| 50 (≈ 57.5 µM) | 0.78 (≈ 0.897 µM) | CC[C@H]1OC(=O)CC(O)[C@H](C)[C@@H](OC2O[C@H](C)[C@@H](O)[C@H](N(C)C)[C@H]2O)[C@@H](CCN2C[C@H](C)C[C@H](C)C2)CC(C)C(=O)/C=C/C(C)=C/[C@@H]1CO[C@@H]1O[C@H](C)[C@@H](O)[C@@H](OC)[C@H]1OC (stereo partly drawn) | – |
| 0.78 (≈ 1.02 µM) | 0.1 (≈ 0.131 µM) | CC[C@H]1OC(=O)[C@H](C)[C@@H](O[C@H]2C[C@@](C)(OC)[C@](C)(O)[C@H](C)O2)[C@H](C)[C@@H](O[C@@H]2O[C@H](C)C[C@H](N(C)C)[C@H]2O)[C@](C)(O)C[C@@H](C)CN(C)[C@H](C)[C@@H](O)[C@]1(C)O | 26 |

Second part, the molecule before the results:

| Structure (SMILES) | MIC (Escherichia coli) [µg/mL] | MIC (Pasteurella multocida) [µg/mL] | ED50 (Mus musculus) [mg/kg] |
| --- | --- | --- | --- |
| C=C[C@@]1(O)[C@H](C)O[C@@H](O[C@H]2[C@H](C)[C@@H](O[C@@H]3O[C@H](C)C[C@H](N(C)C)[C@H]3O)[C@](C)(O)C[C@@H](C)CN[C@H](C)[C@@H](O)[C@](C)(O)[C@@H](CC)OC(=O)[C@@H]2C)C[C@@]1(C)OC | 1.56 (≈ 2.05 µM) | 0.2 (≈ 0.263 µM) | 66 |
| CC[C@H]1OC(=O)[C@H](C)[C@@H](O[C@H]2C[C@@](C)(OC)[C@@](O)(c3cc4ccccc4n3C)[C@H](C)O2)[C@H](C)[C@@H](O[C@@H]2O[C@H](C)C[C@H](N(C)C)[C@H]2O)[C@](C)(O)C[C@@H](C)CN(C)[C@H](C)[C@@H](O)[C@]1(C)O | 6.25 (≈ 7.12 µM) | 0.39 (≈ 0.444 µM) | > 40 |
| CC#C[C@@]1(O)[C@H](C)O[C@@H](O[C@H]2[C@H](C)[C@@H](O[C@@H]3O[C@H](C)C[C@H](N(C)C)[C@H]3O)[C@](C)(O)C[C@@H](C)CN[C@H](C)[C@@H](O)[C@](C)(O)[C@@H](CC)OC(=O)[C@@H]2C)C[C@@]1(C)OC | 1.56 (≈ 2.02 µM) | 0.2 (≈ 0.259 µM) | 21 |
| CC[C@H]1OC(=O)[C@H](C)[C@@H](O[C@H]2C[C@@](C)(OC)[C@]3(CO3)[C@H](C)O2)[C@H](C)[C@@H](O[C@@H]2O[C@H](C)C[C@H](N(C)C)[C@H]2O)[C@](C)(O)C[C@@H](C)CN[C@H](C)[C@@H](O)[C@]1(C)O | 3.13 (≈ 4.19 µM) | 0.1 (≈ 0.134 µM) | – |
| CC#C[C@@]1(O)[C@H](C)O[C@@H](O[C@H]2[C@H](C)[C@@H](O[C@@H]3O[C@H](C)C[C@H](N(C)C)[C@H]3O)[C@](C)(O)C[C@@H](C)CN(C)[C@H](C)[C@@H](O)[C@](C)(O)[C@@H](CC)OC(=O)[C@@H]2C)C[C@@]1(C)OC | 1.56 (≈ 1.98 µM) | 0.2 (≈ 0.254 µM) | 42 |
| CC[C@H]1OC(=O)[C@H](C)[C@@H](O[C@H]2C[C@@](C)(OC)[C@](C)(O)[C@H](C)O2)[C@H](C)[C@@H](O[C@@H]2O[C@H](C)C[C@H](N(C)C)[C@H]2O)[C@](C)(O)C[C@@H](C)CN[C@H](C)[C@@H](O)[C@]1(C)O | 0.78 (≈ 1.04 µM) | < 0.1 | 28 |
| CC[C@H]1OC(=O)[C@H](C)[C@@H](O[C@H]2C[C@@](C)(OC)[C@@]3(CO3)[C@H](C)O2)[C@H](C)[C@@H](O[C@@H]2O[C@H](C)C[C@H](N(C)C)[C@H]2O)[C@](C)(O)C[C@@H](C)CN[C@H](C)[C@@H](O)[C@]1(C)O | 1.56 (≈ 2.09 µM) | < 0.1 | 31 |
| CC[C@H]1OC(=O)[C@H](C)[C@@H](O[C@H]2C[C@@](C)(OC)[C@@](O)(CSC)[C@H](C)O2)[C@H](C)[C@@H](O[C@@H]2O[C@H](C)C[C@H](N(C)C)[C@H]2O)[C@](C)(O)C[C@@H](C)CN[C@H](C)[C@@H](O)[C@]1(C)O | 3.13 (≈ 3.94 µM) | 0.1 (≈ 0.126 µM) | 44 |

Source: ChEMBL document CHEMBL1136530, “Synthesis, stereochemical assignment and biological activity of a novel series of C-4" modified aza-macrolides” (2003)
